These results are taken from ChEMBL document CHEMBL4364256, “Design, synthesis and biological evaluation of antimicrobial diarylimine and -amine compounds targeting the interaction between the bacterial NusB and NusE proteins” (Eur J Med Chem, 2019).

Structures are written as SMILES. Values after ≈ are worked out from the molar mass of the structure shown. Active and inactive are the calls of the source. The calls are words filed in the database; no cut-off is given here.

One series relates to Bacillus subtilis. Briefly: Inhibition of N-terminal LgBiT-fused Bacillus subtilis NusB expressed in Escherichia coli BL21(DE3)pLysS interaction with C- terminal SmBiT-fused Bacillus subtilis NusE expressed in Escherichia coli BL21(DE3)pLysS at 100 uM preincubated for 10 mins followed by NusE addition and measured after 10 mins by nano-glo luciferase assay relative to control. The procedure, abridged:
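NusB and NusE were mixed 1:1 at 1 µM in PBS, with compound at 100 µM. The read-out was percent inhibition of the NusB-NusE interaction.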

A further series has as its system Enterococcus faecium. Briefly: Antimicrobial activity against Enterococcus faecium ATCC 19433 incubated for 20 hrs by microdilution method. Format: functional. The conditions noted are these: ATCC 19433, 20 h. The gist of the method: (§1)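 Broth microdilution MIC testing done following CLSI guidelines.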
The test system of the next series is Streptococcus pneumoniae. Put plainly: Antimicrobial activity against Streptococcus pneumoniae ATCC 49619 incubated for 20 hrs by microdilution method. Format: functional. The conditions noted are these: ATCC 49619, 20 h. The procedure, abridged:
as §1
(Broth dilution looks for growth in wells or tubes with falling amounts of substance.)

Another series relates to Acinetobacter baumannii. Put plainly: Antimicrobial activity against Acinetobacter baumannii ATCC 19606 incubated for 20 hrs by microdilution method. The conditions noted are these: ATCC 19606 = CIP 70.34 = JCM 6841, 20 h. Format: functional. The gist of the method:
as §1

A further series has as its system Pseudomonas aeruginosa. Put plainly: Antimicrobial activity against Pseudomonas aeruginosa ATCC 27853 incubated for 20 hrs by microdilution method. The series is classed as functional. As to conditions: ATCC 27853, 20 h. The gist of the method: as §1
The subject of series [1] is Staphylococcus aureus. Put plainly: Growth inhibition of Staphylococcus aureus ATCC 25923 at 1/4 times MIC preincubated for 24 hrs followed by replating on agar plate and measured after overnight incubation by time-kill assay. Format: functional, organism-based.
The subject of series [2] is Staphylococcus aureus. Put plainly: Bacteriostatic activity against Staphylococcus aureus ATCC 25923 at 1 to 4 times MIC preincubated for up to 24 hrs followed by replating on agar plate measured after overnight incubation by time-kill assay. The series is classed as functional, organism-based.
Series [3] concerns Staphylococcus aureus. Put plainly: microbe, parasite or virus in culture. As to conditions: ATCC 25923, 20 h.
The test system of series [4] is Staphylococcus aureus. Put plainly: microbe, parasite or virus in culture. As to conditions: ATCC 29213, 20 h.
A short description of series [5]: microbe, parasite or virus in culture. As to conditions: Enterobacter cloacae, ATCC 13047, 20 h.
A further series relates to Bacteria. Briefly: Binding affinity to bacterial NusB assessed as change in chiral structure at 2 ug/ml by circular dichroism spectroscopic analysis. The procedure, abridged:
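Circular dichroism spectra were recorded on NusB at 2.0 µg/mL in neutral phosphate buffer, alone and after mixing with compound at a 1:1 ratio. Binding was read as a change in the spectrum.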
Background: CD spectra are sensitive to the conformation of chiral molecules.

For series [6], the system named is Staphylococcus aureus. Briefly: Antimicrobial activity against Staphylococcus aureus ATCC BAA43 incubated for 20 hrs by microdilution method. The conditions noted are these: ATCC BAA43, 20 h. Format: functional. The gist of the method:
(§2)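 MIC determined by microdilution following Clinical & Laboratory Standards Institute (CLSI) guidelines, read in µg/mL, against a panel of hospital- and community-acquired MRSA strains.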

In series [7] the test system is Enterococcus casseliflavus. Briefly: Antimicrobial activity against Enterococcus casseliflavus ATCC 25788 incubated for 20 hrs by microdilution method. Format: functional. As to conditions: ATCC 25788, 20 h. The procedure, abridged:
as §1

In series [8] the test system is Staphylococcus epidermidis. Put plainly: Antimicrobial activity against Staphylococcus epidermidis ATCC 12228 incubated for 20 hrs by microdilution method. Format: functional. The conditions noted are these: ATCC 12228, 20 h. The procedure, abridged:
as §1

Series [9] can be described thus: Antimicrobial activity against Staphylococcus saprophyticus ATCC 15305 incubated for 20 hrs by microdilution method. The conditions noted are these: ATCC 15305, 20 h. Format: functional, Staphylococcus saprophyticus subsp. saprophyticus. The procedure, abridged:
as §1

For another series, the system named is Streptococcus pyogenes. Put plainly: Antimicrobial activity against Streptococcus pyogenes ATCC 19615 incubated for 20 hrs by microdilution method. The series is classed as functional. The conditions noted are these: ATCC 19615, 20 h. The procedure, abridged:
as §1

The subject of a further series is Streptococcus agalactiae. Briefly: Antimicrobial activity against Streptococcus agalactiae ATCC 12386 incubated for 20 hrs by microdilution method. Format: functional. The conditions noted are these: ATCC 12386, 20 h. The gist of the method:
as §1

The test system of series [10] is Staphylococcus aureus. Put plainly: Antimicrobial activity against Staphylococcus aureus ST239 incubated for 20 hrs by microdilution method. Format: functional. The conditions noted are these: CN79, 20 h. The procedure, abridged: as §2
Series [11] deals with Staphylococcus aureus. Put plainly: Antimicrobial activity against Staphylococcus aureus ATCC BAA44 incubated for 20 hrs by microdilution method. The conditions noted are these: ATCC BAA44, 20 h. Format: functional. The gist of the method: as §2
The subject of series [12] is Staphylococcus aureus. Put plainly: Antimicrobial activity against Staphylococcus aureus HA W231 ST45 incubated for 20 hrs by microdilution method. As to conditions: HA W231 ST45, 20 h. Format: functional. The procedure, abridged:
as §2

In series [13] the test system is Staphylococcus aureus. Put plainly: Antimicrobial activity against CA-methicillin-resistant Staphylococcus aureus W47 ST30 incubated for 20 hrs by microdilution method. Format: functional. As to conditions: W47 ST30, 20 h. The procedure, abridged: as §2
Series [14] relates to Staphylococcus aureus. Briefly: Antimicrobial activity against CA-methicillin-resistant Staphylococcus aureus W45 ST59 incubated for 20 hrs by microdilution method. As to conditions: W45 ST59, 20 h.
The subject of series [15] is Staphylococcus aureus. Briefly: Antimicrobial activity against CA-methicillin-resistant Staphylococcus aureus W46 ST59 incubated for 20 hrs by microdilution method. As to conditions: W46 ST59, 20 h.
Series [16] relates to Staphylococcus aureus. Put plainly: Antimicrobial activity against Staphylococcus aureus USA300/ST8 incubated for 20 hrs by microdilution method. As to conditions: USA300 ST8, 20 h.
For series [17], the system named is Staphylococcus aureus. Put plainly: Antimicrobial activity against Staphylococcus aureus ST22 11B086169 incubated for 20 hrs by microdilution method. Format: functional. The conditions noted are these: ST22 11B086169, 20 h. The gist of the method:
as §2

The subject of series [18] is Staphylococcus aureus. Put plainly: Antimicrobial activity against CA-methicillin-resistant Staphylococcus aureus W4 ST338 incubated for 20 hrs by microdilution method. The series is classed as functional. The conditions noted are these: W4 ST338, 20 h. The gist of the method: as §2
The test system of series [19] is Staphylococcus aureus. Briefly: Antimicrobial activity against CA-methicillin-resistant Staphylococcus aureus W48 ST217 incubated for 20 hrs by microdilution method. As to conditions: W48 ST217, 20 h.
The subject of series [20] is Staphylococcus aureus. Briefly: Antimicrobial activity against Staphylococcus aureus HA W235 ST5 incubated for 20 hrs by microdilution method. Format: functional. As to conditions: HA W235 ST5, 20 h. The procedure, abridged: as §2
A short description of series [21]: Cytotoxicity against human A549 cells assessed as reduction in cell viability after 48 to 72 hrs by MTT assay. Format: cell-based. On the technique in general: Formazan colour is commonly taken as a measure of viable cells.
A short description of series [22]: Cytotoxicity against human HaCaT cells assessed as reduction in cell viability after 48 to 72 hrs by MTT assay. Format: cell-based.
Series [23] in a line: Therapeutic index, ratio of CC50 for human A549 cells to 1/2 times MIC for Staphylococcus aureus ATCC 25923. The series is classed as toxicity. As to conditions: read-out: TI.
The nature of series [24]: Therapeutic index, ratio of CC50 for human HaCaT cells to 1/2 times MIC for Staphylococcus aureus ATCC 25923. The conditions noted are these: read-out: TI. The series is classed as toxicity.

What is called inhibition is the change of the read-out against control, counted positive when it falls. Low readings indicate a weak effect, high ones a strong effect. `C#Cc1cccc(/N=C/c2cc([N+](=O)[O-])ccc2O)c1` gave an inhibition with Bacillus subtilis of 85.3%. The MIC with Enterococcus faecium was above 256 mg/L; with Streptococcus pneumoniae it was 16 mg/L (≈ 60.1 µM); in the series on Acinetobacter baumannii it was 64 mg/L (≈ 240 µM); against Pseudomonas aeruginosa it was above 256 mg/L; against Staphylococcus aureus [3] it was 8 mg/L (≈ 30 µM); in the series with Staphylococcus aureus [4], 16 mg/L (≈ 60.1 µM). In [5], this compound registered an MIC above 256 mg/L. The “growth inhibition (GI)” value in the series with Staphylococcus aureus [1] is “Active”. Further, the result with Staphylococcus aureus [2] was Active.
In the series on Bacillus subtilis, `CC(C)(C)c1ccccc1/N=C/c1cc([N+](=O)[O-])ccc1O` had an inhibition of 16.8%. Further, the outcome with Bacteria was Active. Moreover, the MIC was above 256 mg/L against Enterococcus faecium; 64 mg/L (≈ 215 µM) against Streptococcus pneumoniae; above 256 mg/L in the series with Acinetobacter baumannii; above 256 mg/L against Pseudomonas aeruginosa; 4 mg/L (≈ 13.4 µM) against Staphylococcus aureus [3]; 16 mg/L (≈ 53.6 µM) in the series with Staphylococcus aureus [4]. Further, the MIC in [5] is above 256 mg/L.
The term CC50 denotes the concentration that lowers cell viability or growth by half. As for `CC(C)(C)c1ccccc1NCc1cc([N+](=O)[O-])ccc1O`, the MIC with Staphylococcus aureus [6] was 2 mg/L (≈ 6.66 µM); against Enterococcus faecium, 8 mg/L (≈ 26.6 µM); in the series on Streptococcus pneumoniae it was 2 to 8 mg/L (≈ 6.66 to 26.6 µM); with Acinetobacter baumannii, above 256 mg/L; against Pseudomonas aeruginosa, above 256 mg/L; in series [7], 16 mg/L (≈ 53.3 µM). Further, the MIC in [8] amounted to 1 mg/L (≈ 3.33 µM); in [9] it was 2 mg/L (≈ 6.66 µM); with Streptococcus pyogenes, 8 mg/L (≈ 26.6 µM); against Streptococcus agalactiae, 8 mg/L (≈ 26.6 µM); in the series on Staphylococcus aureus [10] it was 2 mg/L (≈ 6.66 µM); against Staphylococcus aureus [11], 2 mg/L (≈ 6.66 µM). Besides, the MIC in the series with Staphylococcus aureus [12], with Staphylococcus aureus [13], against Staphylococcus aureus [14], with Staphylococcus aureus [15], against Staphylococcus aureus [16] and with Staphylococcus aureus [17] was 2 mg/L (≈ 6.66 µM) in each case. In addition, the MIC against Staphylococcus aureus [18] is 2 mg/L (≈ 6.66 µM); in the series with Staphylococcus aureus [19] it was 2 mg/L (≈ 6.66 µM); against Staphylococcus aureus [20] it was 2 mg/L (≈ 6.66 µM); with Staphylococcus aureus [3], 1 mg/L (≈ 3.33 µM); against Staphylococcus aureus [4] it was 4 mg/L (≈ 13.3 µM); in series [5], above 256 mg/L. Besides, the inhibition in the series with Bacillus subtilis is 72.2%. In addition, the result with Bacteria was Active. The CC50 in series [21] worked out at 13.4 µM; in series [22], 15.1 µM. Besides, the selectivity ratio in [23] is 8; in series [24] it was 9.
In the case of `CC(C)(C)c1cccc(NCc2cc([N+](=O)[O-])ccc2O)c1`, the MIC against Staphylococcus aureus [6] was 2 mg/L (≈ 6.66 µM); in the series on Enterococcus faecium it was 32 mg/L (≈ 107 µM); in the series with Streptococcus pneumoniae, 8 mg/L (≈ 26.6 µM); in the series with Acinetobacter baumannii, above 256 mg/L; with Pseudomonas aeruginosa, above 256 mg/L; in series [7], 32 mg/L (≈ 107 µM). Further, the MIC stood at 16 mg/L (≈ 53.3 µM) in [8]; 1 mg/L (≈ 3.33 µM) in series [9]; 16 mg/L (≈ 53.3 µM) against Streptococcus pyogenes; 16 mg/L (≈ 53.3 µM) with Streptococcus agalactiae; 8 mg/L (≈ 26.6 µM) with Staphylococcus aureus [10]; 8 mg/L (≈ 26.6 µM) in the series on Staphylococcus aureus [11]. Also, the MIC with Staphylococcus aureus [12] was 8 mg/L (≈ 26.6 µM); with Staphylococcus aureus [13], 4 mg/L (≈ 13.3 µM); in the series with Staphylococcus aureus [14], 8 mg/L (≈ 26.6 µM); with Staphylococcus aureus [15], 8 mg/L (≈ 26.6 µM); with Staphylococcus aureus [16] it was 8 mg/L (≈ 26.6 µM); against Staphylococcus aureus [17], 8 mg/L (≈ 26.6 µM). The MIC against Staphylococcus aureus [18] was 4 mg/L (≈ 13.3 µM); in the series on Staphylococcus aureus [19], 4 mg/L (≈ 13.3 µM); in the series with Staphylococcus aureus [20], 4 mg/L (≈ 13.3 µM); in the series with Staphylococcus aureus [3] it was 2 mg/L (≈ 6.66 µM); with Staphylococcus aureus [4], 4 mg/L (≈ 13.3 µM); in series [5], above 256 mg/L. The compound also displayed an inhibition in the series on Bacillus subtilis of 39.5%. For the same compound, the CC50 was 18.3 µM in series [21] and 20.2 µM in series [22]. Also, the selectivity ratio in series [23] and in [24] was 6 each time.
